The record followed here is ChEMBL document CHEMBL3593173, “Discovery of novel N-(5-(tert-butyl)isoxazol-3-yl)-N'-phenylurea analogs as potent FLT3 inhibitors and evaluation of their activity against acute myeloid leukemia in vitro and in vivo” (Bioorg Med Chem, 2015).

The subject of one series is MV4-11. In words: Cytotoxicity against human MV4-11 cells incubated for 72 hrs by MTT assay. The class given is functional, cell-based. Particulars: MV4-11, 72 h. The procedure, abridged:
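Leukemia cells were grown with 10% FBS at 37 °C in 5% CO₂; MV4-11 was kept in IMDM. Cells were seeded at 1–4 × 10⁴ per well, and an equal volume of medium containing increasing inhibitor concentrations was added. MTT was added for 2–4 h, formazan was dissolved in DMSO, and OD was read at 570 nm to derive IC50.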
On the technique in general: Formazan colour is commonly taken as a measure of viable cells.

Series [1] can be described thus: Solubility in MeOH solution. It counts as physicochemical.
Series [2] in a line: Solubility in EtOH solution. It counts as physicochemical.
Series [3] is described as follows: Solubility in PBS solution. It counts as physicochemical.
Series [4] in a line: Solubility in water. It counts as physicochemical.

The structures appear in SMILES notation. Converted amounts (≈) assume the structure as drawn.

As usually defined, the IC50 is the concentration needed to halve the response being measured. Low readings indicate greater potency in that assay, high ones weaker potency in that assay. Consider `CC(C)(C)c1cc(NC(=O)Nc2ccc(-c3cn4c(n3)sc3cc(OCCN5CCOCC5)ccc34)cc2)no1` [QUIZARTINIB], for which, in the series with MV4-11, inhibition was half-maximal at 0.68 nM (IC50).

As to `CC(C)(C)c1cc(NC(=O)Nc2ccc(-c3cn4cc(I)ccc4n3)cc2)no1`, in the series with MV4-11, half-maximal inhibition (IC50) was put at 98.5 nM.

Take `CC(C)(C)c1cc(NC(=O)Nc2ccc(-c3cn4ccc(Cl)cc4n3)cc2)no1`: half-maximal inhibition with MV4-11 (IC50) was put at 5.91 nM.

As for `CC(C)(C)c1cc(NC(=O)Nc2ccc(-c3cc4ccccc4s3)cc2)no1`, in the series with MV4-11, the IC50 is above 900 nM.

`CCOc1ccn2cc(-c3ccc(NC(=O)Nc4cc(C(C)(C)C)on4)cc3)nc2c1` displayed an IC50 in the series on MV4-11 of 11.6 nM.

Regarding `CC(C)(C)c1cc(NC(=O)Nc2ccc(-c3cn4cc(Br)ccc4n3)cc2)no1`, half-maximal inhibition with MV4-11 (IC50) was put at 44.5 nM.

In the case of `CC(C)(C)c1cc(NC(=O)Nc2ccc(-c3cn4cccc(F)c4n3)cc2)no1`, 12.2 nM corresponded to half-maximal inhibition in the series on MV4-11 (IC50).

`CC(C)(C)c1cc(NC(=O)Nc2ccc(-c3cn4cccc(Cl)c4n3)cc2)no1` returned an IC50 with MV4-11 of 353 nM.

Take `CC(C)(C)c1cc(NC(=O)Nc2ccc(-c3cn4ccc(Br)cc4n3)cc2)no1`: the IC50 in the series with MV4-11 came out at 9.59 nM.

For the compound `CC(C)(C)c1cc(NC(=O)Nc2ccc(-c3cn4ccncc4n3)cc2)no1`, the IC50 in the series with MV4-11 came out at 44.8 nM.

The term solubility denotes how much of the substance goes into solution per volume. Lower therefore signals a poorly soluble substance. With `Cc1ccn2cc(-c3ccc(NC(=O)Nc4cc(C(C)(C)C)on4)cc3)nc2c1`, the solubility in series [1] was determined as 6830 µg/mL (≈ 17.5 mM); in series [2], 3340 µg/mL (≈ 8.58 mM). Moreover, in the series on MV4-11, the IC50 turned out to be 0.79 nM.

In the case of `CC(C)(C)c1cc(NC(=O)Nc2ccc(-c3cn4cc(Cl)ccc4n3)cc2)no1`, half-maximal inhibition in the series on MV4-11 (IC50) required 24.8 nM.

`CC(C)(C)c1cc(NC(=O)Nc2ccc(-c3cn4c(Cl)cccc4n3)cc2)no1` registered an IC50 with MV4-11 of 56.1 nM.

`Cc1cccc2nc(-c3ccc(NC(=O)Nc4cc(C(C)(C)C)on4)cc3)cn12` registered an IC50 in the series on MV4-11 of 20.2 nM.

Turning to `CC(C)(C)c1cc(NC(=O)Nc2ccc(-c3cn4cccc(C(F)(F)F)c4n3)cc2)no1`, in the series on MV4-11, the IC50 was above 900 nM.

`CC(=O)Oc1ccn2cc(-c3ccc(NC(=O)Nc4cc(C(C)(C)C)on4)cc3)nc2c1` showed an IC50 in the series on MV4-11 of 29.4 nM.

`CC(C)(C)c1cc(NC(=O)Nc2ccc(-c3cc4ccccc4o3)cc2)no1` had an IC50 in the series with MV4-11 of 195 nM.

In the case of `Cc1cccn2cc(-c3ccc(NC(=O)Nc4cc(C(C)(C)C)on4)cc3)nc12`, the IC50 with MV4-11 turned out to be 248 nM.

For `C#Cc1ccn2cc(-c3ccc(NC(=O)Nc4cc(C(C)(C)C)on4)cc3)nc2c1`, the solubility came out at 10.2 µg/mL (≈ 0.0255 mM) in series [3], 5840 µg/mL (≈ 14.6 mM) in series [1], 26.7 µg/mL (≈ 0.0668 mM) in series [4] and 4100 µg/mL (≈ 10.3 mM) in series [2]. The compound further returned an IC50 in the series on MV4-11 of 3.46 nM.

Regarding `CC(C)(C)c1cc(NC(=O)Nc2ccc(-c3cn4cc(C5CC5)ccc4n3)cc2)no1`, the IC50 in the series on MV4-11 is 15.8 nM.

In the series on MV4-11, `CC(C)(C)c1cc(NC(=O)Nc2ccc(-c3nc4ccccc4o3)cc2)no1` registered an IC50 of 82.6 nM.

Compound `CC(C)(C)c1cc(NC(=O)Nc2ccc(-c3cn4ncccc4n3)cc2)no1` had a 50% inhibitory concentration (IC50) in the series with MV4-11 of 59 nM.

In turn, `CC(C)(C)c1cc(NC(=O)Nc2ccc(-c3cn4cccnc4n3)cc2)no1` displayed an IC50 in the series on MV4-11 of 171 nM.

`C#Cc1ccc2nc(-c3ccc(NC(=O)Nc4cc(C(C)(C)C)on4)cc3)cn2c1` displayed an IC50 with MV4-11 of 8.62 nM.

On to `CC(C)(C)c1cc(NC(=O)Nc2ccc(-c3cn4ccccc4n3)cc2)no1`, for which the solubility in series [1] came to 5280 µg/mL (≈ 14.1 mM); in series [2], 4070 µg/mL (≈ 10.8 mM). Besides, 3.09 nM corresponded to half-maximal inhibition in the series with MV4-11 (IC50).

`Cc1ccc2nc(-c3ccc(NC(=O)Nc4cc(C(C)(C)C)on4)cc3)cn2c1` yielded an IC50 in the series with MV4-11 of 4.08 nM.

Turning to `CC(C)(C)c1cc(NC(=O)Nc2ccc(-c3cn4cc(F)ccc4n3)cc2)no1`, in the series with MV4-11, the IC50 was 20.9 nM.

Regarding `CC(C)(C)c1cc(NC(=O)Nc2ccc(-c3nc4ccccc4s3)cc2)no1`, in the series on MV4-11, the IC50 amounted to 172 nM.
